Measurements taken from article PMC7194030 (Science translational medicine, 2019).
Where a name gives a salt, the structure may show the parent alone. Read-outs that look alike come from different tables or passages of the source.

Assays:
[1] = system: murine BFU-Es; experiment: Mouse BFU-E culture system; type: cell-based; conditions: for BFU-E expansion: purified murine fetal liver BFU-Es, cell numbers counted days 0 to 9; for Percentage of Ter119+ cells with or without compound: day 14 of culture, flow cytometry
In short: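 Cells are counted from day 0 to day 9 (three distinct samples; two-way ANOVA). At end of culture, cells are stained with anti-Ter119 and Ter119+ percentage is measured by flow cytometry (three samples; one-tailed t test).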

[2] = system: BFU-Es; experiment: cAMP assay in BFU-Es; type: cell-based, mouse; conditions: PD102807 3 nM, forskolin 10 μM, 45 min
In short: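 Sorted murine fetal-liver BFU-Es are exposed for 45 min to DMSO, 3 nM test compound, or 10 μM forskolin. Cells are lysed in 0.1 M HCl (20 min, room temperature) and cleared at 15,000g for 10 min. Samples are neutralized, acetylated, and run in a competitive cAMP immunoassay (antibody, then cAMP-HRP, 1 h each; HRP developer 1 h). The reaction is stopped with 1 M HCl and read at OD 450 nm.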

[3] = system: human CD34+ HSPC; experiment: Human CD34+ HSPC erythroid differentiation culture system; type: cell-based; conditions: for Formation of BFU-E colonies: human CD34+ HSPC; for Erythroid cell expansion: human CD34+ HSPC from healthy donors
[4] = system: Mx1-Cre Srsf2P95H/WT MDS mice; type: in vivo; conditions: for BFU-E self-renewal (splenic BFU-E colonies): daily treatment
[5] = system: murine BFU-Es; experiment: RNA-seq of cultured BFU-Es; type: cell-based, mouse; conditions: 100 μM oxyphenonium bromide or 3 nM PD102807
In short: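 BFU-Es FACS-sorted from E14.5 mouse fetal liver and cultured at 37°C in serum-free SFEM II with SCF, EPO, IGF-1 and dexamethasone. Treatments: test compound (100 μM or 3 nM), 100 nM dexamethasone, or DMSO. RNA extracted with a column kit, Illumina libraries prepared, sequenced on HiSeq 2500. Three to six replicates.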

[6] = system: C57bl/6 mice; conditions: in vivo
[7] = system: murine BFU-Es; experiment: BFU-E colony formation assay of cultured murine BFU-Es; type: cell-based, mouse; conditions: colonies counted on day 9 of colony formation assay
In short: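 BFU-Es (lin−Ter119−CD16/CD32−Sca-1−CD41−c-Kit+CD71/Cd24a10%low) are FACS-sorted from E14.5 C57bl/6 fetal liver. Cells are then plated in MethoCult SF M3436, and colonies are counted on day 9. Nine distinct samples; one-tailed t test.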

[8] = system: C57bl/6 mice; experiment: Pharmacodynamics study; type: in vivo, mouse
In short: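 PHZ hemolytic anemia model: female C57bl/6 mice, 8–10 weeks old, randomised to groups and given test compound at different doses or DMSO control intraperitoneally every day. Anemia induced with intraperitoneal PHZ (60 mg/kg). Complete blood counts taken. 7 to 10 mice per group.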

[9] = target: human recombinant CHRM4 receptor (Homo sapiens, UniProt P08173); conditions: protein binding assay, IC50 on CHRM1-5
Chain of human recombinant CHRM4 receptor (P08173 whole entry): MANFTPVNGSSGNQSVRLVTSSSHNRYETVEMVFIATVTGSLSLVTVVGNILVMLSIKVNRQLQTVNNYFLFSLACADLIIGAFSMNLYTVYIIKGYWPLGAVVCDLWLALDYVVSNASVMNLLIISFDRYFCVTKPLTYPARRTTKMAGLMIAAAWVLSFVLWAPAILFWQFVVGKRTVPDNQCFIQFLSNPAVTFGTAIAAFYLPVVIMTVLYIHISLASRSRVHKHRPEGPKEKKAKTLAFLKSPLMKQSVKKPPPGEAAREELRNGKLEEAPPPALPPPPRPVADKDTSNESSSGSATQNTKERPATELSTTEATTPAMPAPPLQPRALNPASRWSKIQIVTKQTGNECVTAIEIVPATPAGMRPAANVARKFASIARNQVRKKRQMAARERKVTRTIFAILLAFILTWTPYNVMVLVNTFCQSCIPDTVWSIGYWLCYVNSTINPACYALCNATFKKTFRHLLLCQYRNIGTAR

[10] = system: CFU-E; experiment: Mouse CFU-E culture system; type: cell-based
[11] = system: CD34+ cells from patients with MDS; experiment: Erythroid differentiation culture of CD34+ cells from patients with MDS; type: cell-based, human
In short: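 MDS patient CD34+ cells (eight patients) are cultured in SFEM with rhSCF 20 ng/ml, rhIL-3 5 ng/ml, EPO 1 U/ml and dexamethasone 1 nM, with DMSO or 3 nM test compound. Read-outs: relative cell expansion, CD235a+ fraction by flow cytometry, annexin V apoptosis, and May-Grünwald–Giemsa cytospin morphology. One-tailed t test.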

Structure (SMILES) | cAMP concentration in BFU-Es relative to DMSO [2] | BFU-E expansion [1] | Formation of BFU-E colonies [3] | Erythroid cell expansion [3] | BFU-E self-renewal (splenic BFU-E colonies) ([4]; MDS mice) | BFU-E gene signature expression [5] | Anti-anemia minimal effective dose [8] [mg/kg] | Percentage of Ter119+ cells with or without compound [1] | other results
CCCCCCOC(=O)[C@]1(O)C[C@@H]2O[C@@]1(C)n1c3ccccc3c3c4c(c5c6ccccc6n2c5c31)C(=O)NC4 [KT5720] |  |  |  |  |  |  |  |  | Effect on CHRM4 antagonist-induced BFU-E expansion ([1]; 2 μM KT5720 with 3 nM PD102807, day 9): blocked CHRM4 antagonist–induced BFU-E expansion
C=C[C@@]1(C)CC(=O)[C@]2(O)[C@@]3(C)[C@@H](O)CCC(C)(C)[C@@H]3[C@H](O)[C@H](OC(C)=O)[C@@]2(C)O1 [forskolin] | increased in concentration | promoted BFU-E expansion |  |  |  |  |  |  | 
CC[N+](C)(CC)CCOC(=O)C(O)(c1ccccc1)C1CCCCC1 (stereo not shown) [oxyphenonium bromide] |  | triggered BFU-E expansion | increased formation of BFU-E colonies | expanded erythroid cells | promoted BFU-E self-renewal | up-regulated a gene signature characteristic of BFU-Es | 25 | no difference | Maximal tolerated dose ([6]; female, C57bl/6, mouse, 7 days): 50 mg/kg; Formation of BFU-E colonies [7]: increased formation of BFU-E colonies; BFU-E expansion and erythrocyte production ([1]; 100 μM oxyphenonium bromide): prolonged expansion resulting in increased production of erythrocytes
Cc1ccccc1C(OCCN(C)C)c1ccccc1 (stereo not shown) [orphenadrine citrate] |  | triggered BFU-E expansion |  |  | promoted BFU-E self-renewal |  | 100 |  | Tolerability in vivo ([4]; mouse, in vivo): well tolerated; White blood cell or platelet production ([4]; mouse, in vivo): no influence
CCOC(=O)c1c(C)[nH]c2ccc3c(c12)CN1CCc2cc(OC)ccc2C1O3 (stereo not shown) [PD102807] | increased in concentration | promoted BFU-E expansion at nanomolar concentrations | increased formation of BFU-E colonies | expanded erythroid cells | promoted BFU-E self-renewal | up-regulated a gene signature characteristic of BFU-Es | 100 | no difference | Selectivity for CHRM4 over other muscarinic acetylcholine receptors [9]: selectively inhibits CHRM4 over other muscarinic acetylcholine receptors; CFU-E proliferation [10]: no effect; Cell survival or differentiation with and without compound ([11]; 3 nM PD102807): no difference; Production of erythroid cells ([11]; 3 nM PD102807, eight patients): increased production of erythroid cells; Tolerability in vivo ([4]; MDS mice): well tolerated; Weight loss, liver or kidney function ([4]; MDS mice): no substantial effects; White blood cell or platelet production ([4]; MDS mice): no influence; Maximal tolerated dose ([6]; mouse): 100 mg/kg
